From ChEMBL document CHEMBL1250553, “Synthesis, cytotoxicity and liposome preparation of 28-acetylenic betulin derivatives” (Bioorg Med Chem, 2010)
Activity calls are given as the source filed them. The rule behind the calls is not given here.

Legend:
A2780 (Homo sapiens) = assay: Induction of apoptosis in human A2780 cells assessed as floating cells at IC90 concentration after 24 hrs by Trypan blue exclusion test
SW480 (Homo sapiens) = assay: Induction of apoptosis in human SW480 cells assessed as DNA ladder formation at IC90 concentration after 24 hrs by DNA gel electrophoresis analysis
[1] = Cytotoxicity against human liposarcoma cells after 96 hrs by sulforhodamine B assay; assay type: functional, cell-based
Method in brief: (§1)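 Human tumour cell lines in 96-well plates, exposed to test compounds for 96 h, then read by colorimetric sulforhodamine B staining. Viable cells are expressed as % of untreated controls. IC50 is taken from dose–response curves, top concentration 30 µM, as the mean of at least three independent experiments (variation generally 10%). Compounds are given as DMSO solutions or as an aqueous liposomal formulation.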

[2] = Cytotoxicity against human 518A2 cells after 96 hrs by sulforhodamine B assay; assay type: functional, cell-based; conditions: 518A2, 96 h
Method in brief: as §1

A2780 [3] = assay: Induction of apoptosis in human A2780 cells assessed as floating cells at IC90 concentration after 24 hrs by Trypan blue exclusion test; assay type: functional, cell-based
Method in brief: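 A2780 ovarian cancer cells treated for 24 h. Floating cells are collected and scored by trypan-blue exclusion: apoptotic cells exclude the dye, necrotic cells stain blue.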

SW480 [4] = assay: Induction of apoptosis in human SW480 cells assessed as DNA ladder formation at IC90 concentration after 24 hrs by DNA gel electrophoresis analysis; assay type: functional, cell-based
Method in brief: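 SW480 colon cancer cells treated for 24 h. Floating cells are collected, and DNA is analysed by gel electrophoresis for endonuclease-generated fragment laddering.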

[5] = Cytotoxicity against human A253 cells after 96 hrs by sulforhodamine B assay; assay type: functional, cell-based; conditions: A253, 96 h
Method in brief: as §1

A-431 [6] = assay: Cytotoxicity against human A431 cells at 30 uM after 96 hrs by sulforhodamine B assay; assay type: functional, cell-based
Method in brief: (§2)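 Growth inhibition at the highest tested concentration, 30 µM, after 96 h exposure in 96-well plates. Read by SRB staining as % viable cells relative to untreated controls, from at least three independent experiments.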

HCT-8 [7] = assay: Cytotoxicity against human HCT8 cells at 30 uM after 96 hrs by sulforhodamine B assay; assay type: functional, cell-based
Method in brief: as §2

8505C [8] = assay: Cytotoxicity against human 8505C cells at 30 uM after 96 hrs by sulforhodamine B assay; assay type: functional, cell-based
Method in brief: as §2

HT-29 [9] = assay: Cytotoxicity against human HT-29 cells at 30 uM after 96 hrs by sulforhodamine B assay; assay type: functional, cell-based
Method in brief: as §2

FaDu [10] = assay: Cytotoxicity against human FADU cells at 30 uM after 96 hrs by sulforhodamine B assay; assay type: functional, cell-based
Method in brief: as §2

SW480 [11] = assay: Cytotoxicity against human SW480 cells at 30 uM after 96 hrs by sulforhodamine B assay; assay type: functional, cell-based
Method in brief: as §2

SW-1736 [12] = assay: Cytotoxicity against human SW1736 cells at 30 uM after 96 hrs by sulforhodamine B assay; assay type: functional, cell-based
Method in brief: as §2

A549 [13] = assay: Cytotoxicity against human A549 cells at 30 uM after 96 hrs by sulforhodamine B assay; assay type: functional, cell-based
Method in brief: as §2

A253 = assay: Cytotoxicity against human A253 cells at 30 uM after 96 hrs by sulforhodamine B assay; assay type: functional, cell-based
Method in brief: as §2

A2780 [14] = assay: Cytotoxicity against human A2780 cells at 30 uM after 96 hrs by sulforhodamine B assay; assay type: functional, cell-based
Method in brief: as §2

518A2 = assay: Cytotoxicity against human 518A2 cells at 30 uM after 96 hrs by sulforhodamine B assay; assay type: functional, cell-based
Method in brief: as §2

HCT-116 [15] = assay: Cytotoxicity against human HCT116 cells at 30 uM after 96 hrs by sulforhodamine B assay; assay type: functional, cell-based
Method in brief: as §2

DLD-1 [16] = assay: Cytotoxicity against human DLD1 cells at 30 uM after 96 hrs by sulforhodamine B assay; assay type: functional, cell-based
Method in brief: as §2

Homo sapiens = species on record: Homo sapiens; assay: Cytotoxicity against human liposarcoma cells at 30 uM after 96 hrs by sulforhodamine B assay; assay type: functional, cell-based
Method in brief: as §2

MCF7 [17] = assay: Cytotoxicity against human MCF7 cells at 30 uM after 96 hrs by sulforhodamine B assay; assay type: functional, cell-based
Method in brief: as §2

A2780 [18] = assay: Cytotoxicity against human A2780 cells after 96 hrs by sulforhodamine B assay; assay type: functional, cell-based; conditions: A2780, 96 h
Method in brief: as §1

HCT-8 [19] = assay: Cytotoxicity against human HCT8 cells after 96 hrs by sulforhodamine B assay; assay type: functional, cell-based; conditions: HCT-8, 96 h
Method in brief: as §1

HCT-116 [20] = assay: Cytotoxicity against human HCT116 cells after 96 hrs by sulforhodamine B assay; assay type: functional, cell-based; conditions: HCT-116, 96 h
Method in brief: as §1

A549 [21] = assay: Cytotoxicity against human A549 cells after 96 hrs by sulforhodamine B assay; assay type: functional, cell-based; conditions: A549, 96 h
Method in brief: as §1

FaDu [22] = assay: Cytotoxicity against human FADU cells after 96 hrs by sulforhodamine B assay; assay type: functional, cell-based
Method in brief: as §1

SW-1736 [23] = assay: Cytotoxicity against human SW1736 cells after 96 hrs by sulforhodamine B assay; assay type: functional, cell-based; conditions: SW-1736, 96 h
Method in brief: as §1

8505C [24] = assay: Cytotoxicity against human 8505C cells after 96 hrs by sulforhodamine B assay; assay type: functional, cell-based
Method in brief: as §1

HT-29 [25] = assay: Cytotoxicity against human HT-29 cells after 96 hrs by sulforhodamine B assay; assay type: functional, cell-based; conditions: HT-29, 96 h
Method in brief: as §1

SW480 [26] = assay: Cytotoxicity against human SW480 cells after 96 hrs by sulforhodamine B assay; assay type: functional, cell-based; conditions: SW480, 96 h
Method in brief: as §1

A-431 [27] = assay: Cytotoxicity against human A431 cells after 96 hrs by sulforhodamine B assay; assay type: functional, cell-based; conditions: A-431, 96 h
Method in brief: as §1

MCF7 [28] = assay: Cytotoxicity against human MCF7 cells after 96 hrs by sulforhodamine B assay; assay type: functional, cell-based; conditions: MCF7, 96 h
Method in brief: as §1

DLD-1 [29] = assay: Cytotoxicity against human DLD1 cells after 96 hrs by sulforhodamine B assay; assay type: functional, cell-based; conditions: DLD-1, 96 h
Method in brief: as §1

Row | Compound | IC50 [1] [µM] | IC50 [2] [µM] | IC50 [5] [µM] | inhibition (DLD-1 [16]) | IC50 (A2780 [18]) [µM] | IC50 (HCT-8 [19]) [µM] | IC50 (HCT-116 [20]) [µM] | IC50 (A549 [21]) [µM] | IC50 (FaDu [22]) [µM] | IC50 (SW-1736 [23]) [µM] | IC50 (8505C [24]) [µM] | IC50 (HT-29 [25]) [µM] | IC50 (SW480 [26]) [µM] | IC50 (A-431 [27]) [µM] | IC50 (MCF7 [28]) [µM] | other results
1 | C=C(C)[C@@H]1CC[C@]2([C@H](O)C#CC(=O)OC)CC[C@]3(C)[C@H](CC[C@@H]4[C@@]5(C)CC[C@H](OC(C)=O)C(C)(C)[C@@H]5CC[C@]43C)[C@@H]12 | 4.2 | 5.9 | 2.7 |  |  |  |  |  |  |  |  |  |  |  |  | Activity (A2780 (Homo sapiens)): Active; Activity (SW480 (Homo sapiens)): Active; Activity (A2780 [3]): Active; Activity (SW480 [4]): Active
2 | C=C(C)[C@@H]1CC[C@]2(C(=O)C#CC(=O)OC)CC[C@]3(C)[C@H](CC[C@@H]4[C@@]5(C)CC[C@H](OC(C)=O)C(C)(C)[C@@H]5CC[C@]43C)[C@@H]12 |  |  |  | inactive |  |  |  |  |  |  |  |  |  |  |  | inhibition (A-431 [6]): inactive; inhibition (HCT-8 [7]): inactive; inhibition (8505C [8]): inactive; inhibition (HT-29 [9]): inactive; inhibition (FaDu [10]): inactive; inhibition (SW480 [11]): inactive; inhibition (SW-1736 [12]): inactive; inhibition (A549 [13]): inactive; inhibition (A253): inactive; inhibition (A2780 [14]): inactive; inhibition (518A2): inactive; inhibition (HCT-116 [15]): inactive; inhibition (Homo sapiens): inactive; inhibition (MCF7 [17]): inactive
3 | C=C(C)[C@@H]1CC[C@]2(C(=O)O)CC[C@]3(C)[C@H](CC[C@@H]4[C@@]5(C)CC[C@H](O)C(C)(C)[C@@H]5CC[C@]43C)[C@@H]12 [BETULINIC ACID] | 9.7 |  |  |  | 11 |  |  |  |  |  |  |  |  |  |  | 
4 | C=C(C)[C@@H]1CC[C@]2([C@H](O)C3=C(C(=O)OC)C(C(=O)OCC)N=N3)CC[C@]3(C)[C@H](CC[C@@H]4[C@@]5(C)CC[C@H](OC(C)=O)C(C)(C)[C@@H]5CC[C@]43C)[C@@H]12 (stereo partly drawn) | 19.9 | 21.5 | 12.5 | inactive | 9.1 | 10 | 9.8 | 14.8 | 9.9 | 16.4 | 8.9 | 12 | 7.7 | 7.6 | 8 | 
5 | C=C(C)[C@@H]1CC[C@]2([C@H](O)c3c(C(=O)OCC)n[nH]c3C(=O)OC)CC[C@]3(C)[C@H](CC[C@@H]4[C@@]5(C)CC[C@H](OC(C)=O)C(C)(C)[C@@H]5CC[C@]43C)[C@@H]12 | 14 | 16.4 | 13.2 | inactive | 13.2 | 13.4 | 14 | 18.2 | 13.9 | 19.2 | 12 | 17 | 11.4 | 11.7 | 11.3 | 
6 | C=C(C)[C@@H]1CC[C@]2([C@@H]3OC(=O)C=C3N(C)C)CC[C@]3(C)[C@H](CC[C@@H]4[C@@]5(C)CC[C@H](OC(C)=O)C(C)(C)[C@@H]5CC[C@]43C)[C@@H]12 | 5.3 | 4.8 | 4.9 |  | 2.6 | 1.7 | 3.2 | 6.1 | 3.8 | 2.9 | 3.1 | 5.7 | 2.2 | 3.3 | 6.9 | Activity (A2780 (Homo sapiens)): Active; Activity (SW480 (Homo sapiens)): Active; Activity (A2780 [3]): Active; Activity (SW480 [4]): Active; IC50 (DLD-1 [29]): 3.6 µM
7 | C=C(C)[C@@H]1CC[C@]2([C@H](O)C#CCO)CC[C@]3(C)[C@H](CC[C@@H]4[C@@]5(C)CC[C@H](OC(C)=O)C(C)(C)[C@@H]5CC[C@]43C)[C@@H]12 | 11.4 | 11.9 | 10.3 | inactive | 10.4 | 11.6 | 11.3 | 11.9 | 11.2 | 11.5 | 8.4 | 11.6 | 6.9 | 10.5 | 9.9 | 
